# Measured values taken from PubChem BioAssay AID623932 (Vanderbilt High Throughput Screening Facility, 2012).
# Calls of active or inactive are those of the source.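 Rule for the calls: active = at one tested dose, specific binding or response inhibited over 50%; inactive = the rest.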
# Assay: broad binding selectivity at GPCRs, channels, transporters – biochemical, Ricerca panel, selectivity assay, profiling panel (AID 623932)
# Conditions: Ricerca radioligand binding panel, % inhibition, at 10 µM, stronger effect = higher value
# Method in brief: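 System – panel of radioligand binding assays across multiple targets · Benchmarks – reference standards in each assay · Read-out basis – % loss of selective radioligand binding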
smiles,measurement,setting,value
Cc1cc(NC(=O)Nc2ccc(F)c(F)c2)n(-c2ccccc2)n1,inhibition,NMDA binding inhibition,21%
same,inhibition,,60% (inactive)
same,inhibition,measured here: 5-HT2B binding inhibition,46%
same,inhibition,measured here: DAT binding inhibition,12%
same,inhibition,measured here: GABA-A flunitrazepam binding inhibition,24%
same,inhibition,measured here: GABA-A muscimol binding inhibition,49%
same,inhibition,measured here: NET binding inhibition,15%
same,inhibition,measured here: NPY Y1 binding inhibition,24%
same,inhibition,measured here: P2X binding inhibition,16%
same,inhibition,measured here: dopamine D2S binding inhibition,16%
same,inhibition,measured here: hERG binding inhibition,10%
same,inhibition,measured here: imidazoline I2 binding inhibition,20%
same,inhibition,measured here: mu opioid binding inhibition,21%
